# Bioassay records from PubChem BioAssay.
# The list is not random: actives were taken first. Their share in the collection is about 1.5%.
# CaV13 ICDI inh: Primary screen for inhibitors of IQ motif and Ca2+-dependent inactivation inhibitor domain binding in CACNA1D, Förster resonance energy transfer in living cells, … | HEK cells, CFP/YFP FRET ICDI-IQ, plate reader, 10 min; percent FRET-ratio fall versus neutral wells | inhibition, % at 12.3 µM | actives 0.098% (n = 340,000);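 active = mean replicate inhibition of at least 30% and at least 1% of replicates passing that level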;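 also: 0% = median of the neutral control wells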
# CAL PDZ FP-1: untagged CAL PDZ binding inhibitors, primary screen, biochemical, fluorescence polarization, HTS. Golgi-associated PDZ and coiled-coil motif-containing protein (Homo sapiens), Q9HD26. purified CAL PDZ, TMR-peptide fluorescence polarization, 1 h. inhibition, % at 24.9 µM. actives 0.92% (n = 300,000);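 active = mean inhibition of at least 30% with at least half of replicates also reaching 30%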;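 also: 0% = DMSO neutral control and 100% = excess unlabeled competitor peptide PRC23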
# LANA DNA inh: inhibitors of KSHV C-LANA binding to DNA, primary screen, biochemical, fluorescence polarization, FAM-LBS DNA, MBP-C-LANA, single point | Kaposi's sarcoma herpesvirus LANA C-terminal domain (residues 932-1162) DNA binding | inhibition, % at 9 µM | actives 0.078% (n = 340,000);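 active = highest replicate inhibition at or above 60% at 9 µM, even if other replicates fall short; inactive = all replicates below 60% inhibition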;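 also: 0% = neutral control wells and 100% = 4 µM acridine orange control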
# CAL PDZ FP-2: CAL PDZ peptide-binding inhibitors, primary screen, biochemical, fluorescence polarization, Cer-tagged CAL PDZ, HTS; Golgi-associated PDZ and coiled-coil motif-containing protein (Homo sapiens), Q9HD26; purified CAL PDZ, TMR-peptide fluorescence polarization, 1 h; inhibition, % at 20 µM; actives 0.02% (n = 330,000);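 active = highest replicate inhibition of at least 40%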;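 also: plate controls were DMSO neutral control wells for no effect and unlabeled competitor peptide control wells for full effect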
#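 Read-out basis: mP drop reported as inhibition | Assay system: Tagged CAL PDZ protein CerCALP, purified | Benchmarks: Unlabelled peptide for full inhibition, DMSO wells as neutral | Schedule: 1 h incubation at room temperature before polarization reading | Buffer or medium: Sodium phosphate/NaCl buffer pH 7.4 with TCEP, IgG, Thesit | Doses: Single point, 20 µM | Measured by: Fluorescence polarization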
# LANA-H2A inh: blockers of LANA interaction with H2A/H2B – biochemical, FP readout, HTS, primary screen | Protein LANA1 (Human herpesvirus 8 type P (isolate GK18)), Q9QR71 | cell-free LANA-H2A/H2B peptide, fluorescence polarization | inhibition, % (test concentration not listed) | actives 0.6% (n = 320,000); in the data active = inhibition mostly above about 10%, no sharp cut-off; inactive = mostly below about 6.7%
# Keap1-Nrf2 PPI: Keap1-Nrf2 protein-protein interaction inhibitors, primary screen, biochemical, fluorescence polarization, single point; Kelch-like ECH-associated protein 1 (Homo sapiens), Q14145; Keap1 Kelch-Nrf2 peptide fluorescence polarization, 1536-well; inhibition, % at 9.4 µM; actives 0.15% (n = 340,000); in the data active = inhibition above about 12%;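 also: human Keap1 Kelch domain with fluorescein labeled Nrf2 9mer peptide probe; 0% = neutral control wells and 100% = peptide positive control; higher means more block of Keap1 binding to Nrf2 peptide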
# Active calls of the source: *; · = no result given; + = active, no number.
SMILES,CaV13 ICDI inh,CAL PDZ FP-1,LANA DNA inh,CAL PDZ FP-2,LANA-H2A inh,Keap1-Nrf2 PPI
Cc1ccc(S(=O)(=O)N[C@H](C(=O)OCC(=O)NC(=O)C2CCCCC2)C(C)C)cc1,-6,154*,-1,-1,-1,2
CCOC(=O)[C@]12CCCC=C1N(Cc1ccco1)C(=O)[C@H](CC(=O)NCCC(C)C)C2,-5,·,·,·,·,·
O=C(/C=C(\Nc1cc(Cl)c(Cl)c(Cl)c1)c1ccccc1)c1ccccc1,-4,·,·,·,·,·
CN(C)C(=O)CN1c2cccc3cccc(c23)S1(=O)=O,-18,31*,-2,-1,0,-2
O=C(COC(=O)CNC(=O)c1ccccc1Cl)NC1CC1,-7,39*,-1,1,0,-6
O=C1CCCN1CC(O)CS(=O)(=O)Cc1ccccc1 (centres undefined),-22,46*,0,·,-4,2
Cc1cc2nc(SC(C)C(=O)O)[nH]c2cc1C (centres undefined),-5,+,-1,-3,-1,0
COCCCNC(=O)C[C@@H]1C[C@@]2(C(=O)OC)CC(C)(C)CC=C2N(Cc2ccc3c(c2)OCO3)C1=O,-16,·,·,·,·,·
COCCCn1c(=NC(C)=O)c(C#N)cc2c(=O)n3cccc(C)c3nc21,-4,·,·,·,-6,·
Cc1ccc(OCC(=O)N(C)Cc2ccccc2)c([N+](=O)[O-])n1,-14,-2,4,0,17*,5
Cc1ccc(S(=O)(=O)N2C3CC(c4ccccc4)N(S(=O)(=O)c4cccc(Cl)c4)CC3C(=O)C[C@H]2c2ccccc2)cc1 (some centres undefined),-6,·,·,·,·,·
COc1ccccc1/C=C/C(=O)NNC(=O)c1cccs1,-1,71*,-1,-1,0,-4
Cc1ccc(-c2cc(-c3c(C)nn(C)c(=O)c3N)[nH]n2)cc1,-4,42*,0,0,-4,2
COCc1[nH]nc2c1C(c1cccc(C(F)(F)F)c1)N(c1ccc(OC)cc1)C2=O (centres undefined),-3,·,·,·,·,·
COc1ccccc1C1C2=C(CC(C)(C)CC2=O)N(CC(=O)O)C2=C1C(=O)CC(C)(C)C2,36*,-5,1,4,2,0
COc1cc(CN2CCN(CC#Cc3ccccc3)CC2CCO)cc(OC)c1 (centres undefined),-5,-4,2,-2,-3,1
COCCN1Cc2cc(C(=O)OC)c3c(c2C1=O)c1cc(F)ccc1n3S(=O)(=O)c1ccc(C)cc1,-8,·,·,·,·,·
Cc1ccc(S(=O)(=O)CCC(=O)OCC(=O)NC(C)c2ccccc2)cc1 (centres undefined),-17,·,-1,0,183*,-4
CCOC(=O)C1=C(C(=O)OCC)C2N(Cc3ccc(Br)cc3)c3ccccc3[C@@]23C[C@@H](C(=O)OC)N(S(=O)(=O)c2cccs2)C3=N1 (some centres undefined),-9,·,·,·,·,·
Cc1cc(=O)c(C(=O)O)nn1-c1cccc(C(F)(F)F)c1,-4,73*,2,0,-1,1
COc1ccccc1NC(=S)NNC(=O)c1ccc(Cl)cc1Cl,-5,49*,-1,-1,-8,-2
CSc1nc(-c2ccc(C)cc2)[nH]c1S(=O)(=O)c1ccccc1,-4,35*,0,·,2,5
COC(=O)[C@]12C[C@H](CC(=O)NCCCN3CCCC3=O)C(=O)N(Cc3ccc4c(c3)OCO4)C1=C[C@H](C(C)(C)C)O[C@@H]2C,-11,·,·,·,·,·
CCOc1ccc(Cl)cc1S(=O)(=O)N1CCC(C(=O)NCc2ccccn2)CC1,-4,-5,-1,-1,0,3
CN1C(=S)SC(C)(C)C1/[N+]([O-])=C/c1cccnc1 (centres undefined),·,123*,2,·,1,-4
SMILES,CaV13 ICDI inh,CAL PDZ FP-1,LANA DNA inh,CAL PDZ FP-2,LANA-H2A inh,Keap1-Nrf2 PPI
Cc1c(N2C(=O)c3ccc(Br)cc3C2=O)c(=O)n(-c2ccccc2)n1C,-5,36*,-2,-1,4,1
Cc1ccc(C(=O)Nc2ncc3c(n2)CC(c2ccco2)CC3=O)cc1 (centres undefined),-4,-4,1,0,-3,3
CCC(=O)N1CCN(c2ccc(-n3c(=O)ccc4cnc5ccc(-c6cnc7ccccc7c6)cc5c43)cc2C(F)(F)F)CC1,-4,·,·,·,·,·
O=C(O)c1ccc(COc2ccc3ccccc3c2/C=C2/NC(=O)N(c3ccccc3)C2=O)cc1,-5,-6,4,-5,4,4
CC(C)[C@H](NS(=O)(=O)c1cccc(C(F)(F)F)c1)C(=O)OCC(=O)NC(=O)NCc1ccco1,-1,-4,2,0,-2,1
O=C(NNC(=O)c1cccs1)c1ccc(Cl)cc1,-4,-2,-3,-1,-1,-1
CN(CC1CCCN(CCc2ccccc2F)C1)C(=O)c1ccoc1 (centres undefined),-7,6,-2,0,-1,-5
CCc1c(C)c(C#N)c2nc3ccccc3n2c1NCC1CCCO1 (centres undefined),-5,31*,0,0,1,3
CN1CC=C2C(C#N)=C(N)C(C#N)(C#N)[C@H](c3cccc(Cl)c3)C2C1 (some centres undefined),-7,-3,28,0,3,4
CCC(=O)Nc1cccc(NC(=O)c2ccc3c(c2)OCO3)c1,-5,50*,1,-1,0,1
O=C(Nc1ccncc1)c1cccc2ccccc12,-4,-4,1,0,1,1
COc1cc(S(=O)(=O)N2CCCCC2)ccc1NC(=O)c1ccccc1Cl,-9,0,0,-1,0,-2
CCOC(=O)C1=C(C)NC(C)=C(C(=O)OCC)C1C(=O)OCC(=O)NCc1ccccc1OC,-9,88*,1,0,0,1
Cc1[nH]nc2c1C(c1ccc3c(c1)OCO3)N(Cc1ccccc1)C2=O (centres undefined),-4,·,·,·,·,·
O=C(O)C1CSC(c2ccc3c(c2)OCO3)N1 (centres undefined),3,-4,0,-1,22*,-10
COC(=O)c1ccc(C(=O)Nc2ccc3nc(-c4ccncc4)[nH]c3c2)cc1,-21,59*,0,-4,7,1
CC(Cc1ccccc1)NC(=O)CN1C(=O)c2ccccc2S1(=O)=O (centres undefined),-13,-1,-1,-2,-10,-3
CC(=O)c1cnc(-c2ccccn2)s1,-2,-1,1,-2,18*,-2
COc1ccccc1N1C(=O)c2ccc(C(=O)Nc3ccccc3O)cc2C1=O,-19,-4,1,-1,-2,-5
